Measurements taken from ChEMBL document CHEMBL1123585, “Differential effects of N-terminal modifications on the biological potencies of growth hormone releasing factor analogues with varying chain lengths” (1987).
Where “and” joins values, the source holds several entries; their conditions need not be identical. Equal values may be shown once.

Columns and labels:
[1] = target: T1, Growth hormone-releasing hormone receptor (Rattus norvegicus) (UniProt Q02644); assay: Tested for the potency of growth hormone (GRF) on subcutaneous administration in anesthetized male Charles River rats; assay type: functional, organism-based
T1 sequence (whole entry): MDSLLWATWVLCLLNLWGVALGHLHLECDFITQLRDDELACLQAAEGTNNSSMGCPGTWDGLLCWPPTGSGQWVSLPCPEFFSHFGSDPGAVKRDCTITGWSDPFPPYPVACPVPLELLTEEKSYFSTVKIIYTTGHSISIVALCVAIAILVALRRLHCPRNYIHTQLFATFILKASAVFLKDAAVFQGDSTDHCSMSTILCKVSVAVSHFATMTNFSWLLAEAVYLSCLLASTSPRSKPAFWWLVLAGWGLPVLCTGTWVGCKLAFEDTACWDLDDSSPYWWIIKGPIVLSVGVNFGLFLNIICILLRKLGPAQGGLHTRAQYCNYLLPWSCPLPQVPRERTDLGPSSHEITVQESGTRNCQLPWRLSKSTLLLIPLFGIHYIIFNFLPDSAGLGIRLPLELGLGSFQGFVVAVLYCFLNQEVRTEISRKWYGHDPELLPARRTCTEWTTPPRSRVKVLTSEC
Procedure, shortened: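 Pentobarbital-anesthetized male rats (175-275 g), six to nine per group, received two subcutaneous doses of analogue or of reference GRF(1-29)NH2, in 0.5 mL, 30 min after anesthesia. Plasma GH measured by RIA 15 min later. Potency with 95% confidence limits calculated from a four-point assay design by the Pugsley method.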

[2] = target: T1, Growth hormone-releasing hormone receptor (Rattus norvegicus); assay: Effect on growth hormone release(GRF) was determined in nembutal-anesthetized rat, at dose of 100 ug/100 g body weight.; assay type: functional
Procedure, shortened: (§1)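 Male Charles River rats (175-275 g), anesthetized with sodium pentobarbital 6 mg/100 g body weight. Six to nine per group. Peptide or saline given subcutaneously in 0.5 mL, 30 min after anesthetic. Jugular vein blood taken 15 min post-injection. Plasma GH measured by radioimmunoassay and reported as ng/mL, mean ± SEM.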

[3] = target: T1, Growth hormone-releasing hormone receptor (Rattus norvegicus); assay: Effect on growth hormone release(GRF) was determined in nembutal-anesthetized rat, at dose of 10 ug/100 g body weight.; assay type: functional; procedure, shortened: as §1
[4] = target: T1, Growth hormone-releasing hormone receptor (Rattus norvegicus); assay: In vitro rat pituitary cell growth hormone response was obtained; assay type: functional, cell-based; details: Pituitary gland cell
Rattus norvegicus [5] = assay: Effect on growth hormone release(GRF) was determined in nembutal-anesthetized rat, at dose of 20 ug/100 g body weight.; assay type: functional, organism-based; procedure, shortened: as §1
Rattus norvegicus [6] = assay: Effect on growth hormone release(GRF) was determined in nembutal-anesthetized rat, at dose of 50 ug/100 g body weight.; assay type: functional, organism-based; procedure, shortened: as §1
Rattus norvegicus [7] = assay: Effect on growth hormone release(GRF) was determined in nembutal-anesthetized rat, at dose of 40 ug/100 g body weight.; assay type: functional, organism-based; procedure, shortened: as §1
Rattus norvegicus [8] = species on record: Rattus norvegicus; assay: In vitro rat pituitary cell growth hormone response to the compound was obtained; assay type: functional, Pituitary gland cell

Compound	Potency [1]	Plasma GH release [2]	Plasma GH release [3]	other results
Ac-YADAIFTNSYRKVLGQLSARKLLQ-NH2	< 5%	664 ng/mL	396 ng/mL	
CC[C@H](C)[C@H](NC(=O)[C@H](C)NC(=O)[C@H](CC(=O)O)NC(=O)[C@H](C)NC(=O)[C@@H](N)Cc1ccc(O)cc1)C(=O)N[C@@H](Cc1ccccc1)C(=O)N[C@H](C(=O)N[C@@H](CC(N)=O)C(=O)N[C@@H](CO)C(=O)N[C@@H](Cc1ccc(O)cc1)C(=O)N[C@@H](CCCN=C(N)N)C(=O)N[C@@H](CCCCN)C(=O)N[C@H](C(=O)N[C@@H](CC(C)C)C(=O)NCC(=O)N[C@@H](CCC(N)=O)C(=O)N[C@@H](CC(C)C)C(=O)N[C@@H](CO)C(=O)N[C@@H](C)C(=O)N[C@@H](CCCN=C(N)N)C(=O)N[C@@H](CCCCN)C(=O)N[C@@H](CC(C)C)C(=O)N[C@@H](CC(C)C)C(=O)N[C@@H](CCC(N)=O)C(N)=O)C(C)C)[C@@H](C)O	< 1%			Potency [4]: 0.008%
Ac-YADAIFTNSYRKVLGQLSARKLLQDIL-NH2	54%			Plasma GH release (Rattus norvegicus [5]): 1270 ng/mL; Plasma GH release (Rattus norvegicus [6]): 2730 ng/mL
CC[C@H](C)[C@H](NC(=O)[C@H](C)NC(=O)[C@H](CC(=O)O)NC(=O)[C@H](C)NC(=O)[C@@H](N)Cc1ccc(O)cc1)C(=O)N[C@@H](Cc1ccccc1)C(=O)N[C@H](C(=O)N[C@H](CC(N)=O)C(=O)N[C@@H](CO)C(=O)N[C@@H](Cc1ccc(O)cc1)C(=O)N[C@@H](CCCN=C(N)N)C(=O)N[C@@H](CCCCN)C(=O)N[C@H](C(=O)N[C@@H](CC(C)C)C(=O)NCC(=O)N[C@@H](CCC(N)=O)C(=O)N[C@@H](CC(C)C)C(=O)N[C@@H](CO)C(=O)N[C@@H](C)C(=O)N[C@@H](CCCN=C(N)N)C(=O)N[C@@H](CCCCN)C(=O)N[C@@H](CC(C)C)C(=O)N[C@@H](CC(C)C)C(=O)N[C@@H](CCC(N)=O)C(=O)N[C@@H](CC(=O)O)C(=O)N[C@H](C(=O)N[C@@H](CCSC)C(=O)N[C@@H](CO)C(=O)N[C@@H](CCCN=C(N)N)C(N)=O)[C@@H](C)CC)C(C)C)[C@@H](C)O	220%			
CC[C@H](C)[C@H](NC(=O)[C@H](C)NC(=O)[C@H](CC(=O)O)NC(=O)[C@@H](C)N(C)C(=O)[C@@H](N)Cc1ccc(O)cc1)C(=O)N[C@@H](Cc1ccccc1)C(=O)N[C@H](C(=O)N[C@H](CC(N)=O)C(=O)N[C@@H](CO)C(=O)N[C@@H](Cc1ccc(O)cc1)C(=O)N[C@@H](CCCN=C(N)N)C(=O)N[C@@H](CCCCN)C(=O)N[C@H](C(=O)N[C@@H](CC(C)C)C(=O)NCC(=O)N[C@@H](CCC(N)=O)C(=O)N[C@@H](CC(C)C)C(=O)N[C@@H](CO)C(=O)N[C@@H](C)C(=O)N[C@@H](CCCN=C(N)N)C(=O)N[C@@H](CCCCN)C(=O)N[C@@H](CC(C)C)C(N)=O)C(C)C)[C@@H](C)O	< 5%	385 ng/mL	512 ng/mL	
CC[C@H](C)[C@H](NC(=O)[C@H](C)NC(=O)[C@@H](CC(=O)O)NC(=O)[C@@H](C)NC(=O)[C@@H](N)Cc1ccc(O)cc1)C(=O)N[C@@H](Cc1ccccc1)C(=O)N[C@H](C(=O)N[C@H](CC(N)=O)C(=O)N[C@@H](CO)C(=O)N[C@@H](Cc1ccc(O)cc1)C(=O)N[C@@H](CCCN=C(N)N)C(=O)N[C@@H](CCCCN)C(=O)N[C@H](C(=O)N[C@@H](CC(C)C)C(=O)NCC(=O)N[C@@H](CCC(N)=O)C(=O)N[C@@H](CC(C)C)C(=O)N[C@@H](CO)C(=O)N[C@@H](C)C(=O)N[C@@H](CCCN=C(N)N)C(=O)N[C@@H](CCCCN)C(=O)N[C@@H](CC(C)C)C(N)=O)C(C)C)[C@@H](C)O	< 5%	340 ng/mL	314 ng/mL	
CC[C@H](C)[C@H](NC(=O)[C@H](C)NC(=O)[C@H](CC(=O)O)NC(=O)[C@@H](C)NC(=O)[C@@H](N)Cc1ccc(O)cc1)C(=O)N[C@@H](Cc1ccccc1)C(=O)N[C@H](C(=O)N[C@H](CC(N)=O)C(=O)N[C@@H](CO)C(=O)N[C@@H](Cc1ccc(O)cc1)C(=O)N[C@@H](CCCN=C(N)N)C(=O)N[C@@H](CCCCN)C(=O)N[C@H](C(=O)N[C@@H](CC(C)C)C(=O)NCC(=O)N[C@@H](CCC(N)=O)C(=O)N[C@@H](CC(C)C)C(=O)N[C@@H](CO)C(=O)N[C@@H](C)C(=O)N[C@@H](CCCN=C(N)N)C(=O)N[C@@H](CCCCN)C(=O)N[C@@H](CC(C)C)C(N)=O)C(C)C)[C@@H](C)O	< 5%		417 ng/mL and 305 ng/mL	
CC[C@H](C)[C@H](NC(=O)[C@H](C)NC(=O)[C@@H](CC(=O)O)NC(=O)[C@H](C)NC(=O)[C@@H](N)Cc1ccc(O)cc1)C(=O)N[C@@H](Cc1ccccc1)C(=O)N[C@H](C(=O)N[C@H](CC(N)=O)C(=O)N[C@@H](CO)C(=O)N[C@@H](Cc1ccc(O)cc1)C(=O)N[C@@H](CCCN=C(N)N)C(=O)N[C@@H](CCCCN)C(=O)N[C@H](C(=O)N[C@@H](CC(C)C)C(=O)NCC(=O)N[C@@H](CCC(N)=O)C(=O)N[C@@H](CC(C)C)C(=O)N[C@@H](CO)C(=O)N[C@@H](C)C(=O)N[C@@H](CCCN=C(N)N)C(=O)N[C@@H](CCCCN)C(=O)N[C@@H](CC(C)C)C(N)=O)C(C)C)[C@@H](C)O	< 5%	401 ng/mL	498 ng/mL	
CC[C@H](C)[C@H](NC(=O)[C@H](C)NC(=O)[C@H](CC(=O)O)NC(=O)[C@H](C)NC(=O)[C@@H](N)Cc1ccc(O)cc1)C(=O)N[C@@H](Cc1ccccc1)C(=O)N[C@H](C(=O)N[C@@H](CC(N)=O)C(=O)N[C@@H](CO)C(=O)N[C@@H](Cc1ccc(O)cc1)C(=O)N[C@@H](CCCN=C(N)N)C(=O)N[C@@H](CCCCN)C(=O)N[C@H](C(=O)N[C@@H](CC(C)C)C(=O)NCC(=O)N[C@@H](CCC(N)=O)C(=O)N[C@@H](CC(C)C)C(=O)N[C@@H](CO)C(=O)N[C@@H](C)C(=O)N[C@@H](CCCN=C(N)N)C(=O)N[C@@H](CCCCN)C(=O)N[C@@H](CC(C)C)C(=O)N[C@@H](CC(C)C)C(=O)N[C@@H](CCCN=C(N)N)C(N)=O)C(C)C)[C@@H](C)O	< 1%	406 ng/mL		Plasma GH release (Rattus norvegicus [7]): 392 ng/mL
CC[C@H](C)[C@H](NC(=O)C(CC(=O)O)NC(=O)[C@H](CCC(N)=O)NC(=O)[C@H](CC(C)C)NC(=O)[C@H](CC(C)C)NC(=O)[C@H](CCCCN)NC(=O)[C@H](CCCN=C(N)N)NC(=O)[C@H](C)NC(=O)[C@H](CO)NC(=O)[C@H](CC(C)C)NC(=O)[C@H](CCC(N)=O)NC(=O)CNC(=O)[C@H](CC(C)C)NC(=O)[C@@H](NC(=O)[C@H](CCCCN)NC(=O)[C@H](CCCN=C(N)N)NC(=O)[C@H](Cc1ccc(O)cc1)NC(=O)[C@H](CO)NC(=O)[C@H](CC(N)=O)NC(=O)[C@@H](NC(=O)[C@H](Cc1ccccc1)NC(=O)[C@@H](NC(=O)[C@H](C)NC(=O)C(CC(=O)O)NC(=O)[C@@H](C)NC(=O)[C@@H](N)Cc1ccc(O)cc1)[C@@H](C)CC)[C@@H](C)O)C(C)C)C(=O)N[C@@H](CCSC)C(=O)N[C@@H](CO)C(=O)N[C@@H](CCCN=C(N)N)C(N)=O (stereo in doubt)	670%			Potency (Rattus norvegicus [8]): 150%
CC[C@H](C)[C@H](NC(=O)[C@H](C)NC(=O)[C@H](CC(=O)O)NC(=O)[C@H](C)NC(=O)[C@H](Cc1ccc(O)cc1)NC(C)=O)C(=O)N[C@@H](Cc1ccccc1)C(=O)N[C@H](C(=O)N[C@@H](CC(N)=O)C(=O)N[C@@H](CO)C(=O)N[C@@H](Cc1ccc(O)cc1)C(=O)N[C@@H](CCCN=C(N)N)C(=O)N[C@@H](CCCCN)C(=O)N[C@H](C(=O)N[C@@H](CC(C)C)C(=O)NCC(=O)N[C@@H](CCC(N)=O)C(=O)N[C@@H](CC(C)C)C(=O)N[C@@H](CO)C(=O)N[C@@H](C)C(=O)N[C@@H](CCCN=C(N)N)C(=O)N[C@@H](CCCCN)C(=O)N[C@@H](CC(C)C)C(=O)N[C@@H](CC(C)C)C(=O)N[C@@H](CCC(N)=O)C(=O)N[C@@H](CC(=O)O)C(=O)N[C@H](C(=O)N[C@@H](CCSC)C(=O)N[C@@H](CO)C(=O)N[C@@H](CCCN=C(N)N)C(N)=O)[C@@H](C)CC)C(C)C)[C@@H](C)O	1200%			Potency (Rattus norvegicus [8]): 240%
Ac-HADAIFTNSYRKVLGQLSARKLLQ-NH2	< 5%	719 ng/mL	358 ng/mL	
CC[C@H](C)[C@H](NC(=O)[C@H](C)NC(=O)[C@H](CC(=O)O)NC(=O)[C@H](C)NC(=O)[C@@H](N)Cc1ccc(O)cc1)C(=O)N[C@@H](Cc1ccccc1)C(=O)N[C@H](C(=O)N[C@H](CC(N)=O)C(=O)N[C@@H](CO)C(=O)N[C@@H](Cc1ccc(O)cc1)C(=O)N[C@@H](CCCN=C(N)N)C(=O)N[C@@H](CCCCN)C(=O)N[C@H](C(=O)N[C@@H](CC(C)C)C(=O)NCC(=O)N[C@@H](CCC(N)=O)C(=O)N[C@@H](CC(C)C)C(=O)N[C@@H](CO)C(=O)N[C@@H](C)C(=O)N[C@@H](CCCN=C(N)N)C(=O)N[C@@H](CCCCN)C(=O)N[C@@H](CC(C)C)C(=O)N[C@@H](CC(C)C)C(=O)N[C@@H](CCC(N)=O)C(=O)N[C@@H](CC(=O)O)C(=O)N[C@H](C(=O)N[C@@H](CC(C)C)C(N)=O)[C@@H](C)CC)C(C)C)[C@@H](C)O	53%			Potency [4]: 25%; Plasma GH release (Rattus norvegicus [5]): 1550 ng/mL; Plasma GH release (Rattus norvegicus [6]): 2370 ng/mL
